Results reported in ChEMBL document CHEMBL1145439, “Fluorine-18-labeled benzamide analogues for imaging the sigma2 receptor status of solid tumors with positron emission tomography” (J Med Chem, 2007).

Experiments:
[1] = Tumor to muscle ratio of the drug in mouse EMT6 tumor bearing BALB/c mouse at 10 to 20 uCi after 2 hrs; type: ADME, tissue-based, Muscle tissue
Summary of the method: (§1)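 Tumor-bearing female Balb/c mice (EMT-6 s.c. allograft, ~0.2 cm3) given 10-20 µCi 18F tracer in saline i.v. via tail vein; ≥4 per group; killed 120 min later. Tissues weighed and gamma-counted; ratio = tumor %ID/g divided by that organ's %ID/g.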

Brain [2] = assay: Biodistribution in brain of EMT6 tumor bearing BALB/c mouse at 10 to 20 uCi after 5 mins; type: ADME, organism-based; settings: in vivo
Summary of the method: (§2)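 EMT-6 cells (5×10^5 in 100 µL PBS) implanted s.c. in scapular region of female Balb/c mice (~2 months, 17-22 g); studied 7-10 days later at ~0.2 cm3 tumor. 18F tracer 10-20 µCi in 100-150 µL saline via tail vein; ≥4 mice per time point; tissue removed at sacrifice, weighed, gamma-counted; %ID/g calculated.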

[3] = Decrease in tumor to muscle ratio of the drug in mouse EMT6 tumor bearing BALB/c mouse after 1 hr in presence of YUN-143; type: ADME; set-up: scale not given: the % may be the effect or the level left
Summary of the method: (§3)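 Blocking: 18F tracer coinjected i.v. with 1 mg/kg cold YUN-143 (σ1/σ2 ligand) into EMT-6 tumor-bearing female Balb/c mice; sacrificed at 60 min; tumor/muscle and tumor/fat ratios from %ID/g of gamma-counted tissues.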

Adipose tissue [4] = assay: Biodistribution in fat of mouse EMT6 tumor bearing BALB/c mouse at 10 to 20 uCi after 60 mins; type: ADME, organism-based; settings: in vivo, 1 h; summary of the method: as §2
Muscle tissue [5] = assay: Biodistribution in muscle of EMT6 tumor bearing BALB/c mouse at 10 to 20 uCi after 5 mins; type: ADME, organism-based; settings: in vivo; summary of the method: as §2
Brain [6] = assay: Biodistribution in brain of EMT6 tumor bearing BALB/c mouse at 10 to 20 uCi after 60 mins; type: ADME, organism-based; settings: in vivo, 1 h; summary of the method: as §2
Brain [7] = assay: Biodistribution in brain of EMT6 tumor bearing BALB/c mouse at 10 to 20 uCi after 30 mins; type: ADME, organism-based; settings: in vivo, 0.5 h; summary of the method: as §2
Lung [8] = assay: Biodistribution in lung of mouse EMT6 tumor bearing BALB/c mouse at 10 to 20 uCi after 120 mins; type: ADME, organism-based; settings: in vivo, 2 h; summary of the method: as §2
EMT6 [9] = assay: Biodistribution in tumor of mouse EMT6 tumor bearing BALB/c mouse at 10 to 20 uCi after 60 mins; type: ADME, organism-based; settings: emt6, 1 h; summary of the method: as §2
Adipose tissue [10] = assay: Biodistribution in fat of mouse EMT6 tumor bearing BALB/c mouse at 10 to 20 uCi after 5 mins; type: ADME, organism-based; settings: in vivo; summary of the method: as §2
Liver [11] = assay: Biodistribution in liver of mouse EMT6 tumor bearing BALB/c mouse at 10 to 20 uCi after 30 mins; type: ADME, organism-based; settings: in vivo, 0.5 h; summary of the method: as §2
Kidney [12] = assay: Biodistribution in kidney of mouse EMT6 tumor bearing BALB/c mouse at 10 to 20 uCi after 30 mins; type: ADME, organism-based; settings: in vivo, 0.5 h; summary of the method: as §2
Blood [13] = assay: Biodistribution in blood of mouse EMT6 tumor bearing BALB/c mouse at 10 to 20 uCi after 30 mins; type: ADME, organism-based; settings: in vivo, 0.5 h; summary of the method: as §2
Adipose tissue [14] = assay: Biodistribution in fat of mouse EMT6 tumor bearing BALB/c mouse at 10 to 20 uCi after 120 mins; type: ADME, organism-based; settings: in vivo, 2 h; summary of the method: as §2
[15] = Decrease in tumor to fat ratio of the drug in mouse EMT6 tumor bearing BALB/c mouse after 1 hr in presence of YUN-143; type: ADME; set-up: scale not given: the % may be the effect or the level left; summary of the method: as §3
Liver [16] = assay: Biodistribution in liver of mouse EMT6 tumor bearing BALB/c mouse at 10 to 20 uCi after 60 mins; type: ADME, organism-based; settings: in vivo, 1 h; summary of the method: as §2
Kidney [17] = assay: Biodistribution in kidney of mouse EMT6 tumor bearing BALB/c mouse at 10 to 20 uCi after 5 mins; type: ADME, organism-based; settings: in vivo; summary of the method: as §2
Bone [18] = assay: Biodistribution in bone of mouse EMT6 tumor bearing BALB/c mouse at 10 to 20 uCi after 30 mins; type: ADME, organism-based, Bone element; settings: in vivo, 0.5 h; summary of the method: as §2
Heart [19] = assay: Biodistribution in heart of mouse EMT6 tumor bearing BALB/c mouse at 10 to 20 uCi after 5 mins; type: ADME, organism-based; settings: in vivo; summary of the method: as §2
Heart [20] = assay: Biodistribution in heart of mouse EMT6 tumor bearing BALB/c mouse at 10 to 20 uCi after 30 mins; type: ADME, organism-based; settings: in vivo, 0.5 h; summary of the method: as §2
Lung [21] = assay: Biodistribution in lung of mouse EMT6 tumor bearing BALB/c mouse at 10 to 20 uCi after 30 mins; type: ADME, organism-based; settings: in vivo, 0.5 h; summary of the method: as §2
Bone [22] = assay: Biodistribution in bone of mouse EMT6 tumor bearing BALB/c mouse at 10 to 20 uCi after 60 mins; type: ADME, organism-based, Bone element; settings: in vivo, 1 h; summary of the method: as §2
Lung [23] = assay: Biodistribution in lung of mouse EMT6 tumor bearing BALB/c mouse at 10 to 20 uCi after 60 mins; type: ADME, organism-based; settings: in vivo, 1 h; summary of the method: as §2
EMT6 [24] = assay: Biodistribution in tumor of mouse EMT6 tumor bearing BALB/c mouse at 10 to 20 uCi after 120 mins; type: ADME, organism-based; settings: emt6, 2 h; summary of the method: as §2
EMT6 [25] = assay: Biodistribution in tumor of EMT6 tumor bearing BALB/c mouse 10 to 20 uCi after 30 mins; type: ADME, organism-based; settings: emt6, 0.5 h; summary of the method: as §2
Muscle tissue [26] = assay: Biodistribution in muscle of mouse EMT6 tumor bearing BALB/c mouse at 10 to 20 uCi after 120 mins; type: ADME, organism-based; settings: in vivo, 2 h; summary of the method: as §2
Bone [27] = assay: Biodistribution in bone of mouse EMT6 tumor bearing BALB/c mouse at 10 to 20 uCi after 120 mins; type: ADME, organism-based, Bone element; settings: in vivo, 2 h; summary of the method: as §2
Brain [28] = assay: Biodistribution in brain of mouse EMT6 tumor bearing BALB/c mouse at 10 to 20 uCi after 120 mins; type: ADME, organism-based; settings: in vivo, 2 h; summary of the method: as §2
[29] = Tumor to fat ratio of the drug in mouse EMT6 tumor bearing BALB/c mouse at 10 to 20 uCi after 2 hrs; type: ADME; summary of the method: as §1
Muscle tissue [30] = assay: Biodistribution in muscle of mouse EMT6 tumor bearing BALB/c mouse at 10 to 20 uCi after 60 mins; type: ADME, organism-based; settings: in vivo, 1 h; summary of the method: as §2
Liver [31] = assay: Biodistribution in liver of mouse EMT6 tumor bearing BALB/c mouse at 10 to 20 uCi after 120 mins; type: ADME, organism-based; settings: in vivo, 2 h; summary of the method: as §2
Adipose tissue [32] = assay: Biodistribution in fat of mouse EMT6 tumor bearing BALB/c mouse at 10 to 20 uCi after 30 mins; type: ADME, organism-based; settings: in vivo, 0.5 h; summary of the method: as §2
Blood [33] = assay: Biodistribution in blood of mouse EMT6 tumor bearing BALB/c mouse at 10 to 20 uCi after 60 mins; type: ADME, organism-based; settings: in vivo, 1 h; summary of the method: as §2
Lung [34] = assay: Biodistribution in lung of mouse EMT6 tumor bearing BALB/c mouse at 10 to 20 uCi after 5 mins; type: ADME, organism-based; settings: in vivo; summary of the method: as §2
Heart [35] = assay: Biodistribution in heart of EMT6 tumor bearing BALB/c mouse at 10 to 20 uCi after 120 mins; type: ADME, organism-based; settings: in vivo, 2 h; summary of the method: as §2
Bone [36] = assay: Biodistribution in bone of mouse EMT6 tumor bearing BALB/c mouse at 10 to 20 uCi after 5 mins; type: ADME, organism-based, Bone element; settings: in vivo; summary of the method: as §2
Kidney [37] = assay: Biodistribution in kidney of mouse EMT6 tumor bearing BALB/c mouse at 10 to 20 uCi after 120 mins; type: ADME, organism-based; settings: in vivo, 2 h; summary of the method: as §2
Muscle tissue [38] = assay: Biodistribution in muscle of mouse EMT6 tumor bearing BALB/c mouse at 10 to 20 uCi after 30 mins; type: ADME, organism-based; settings: in vivo, 0.5 h; summary of the method: as §2
Blood [39] = assay: Biodistribution in blood of mouse EMT6 tumor bearing BALB/c mouse at 10 to 20 uCi after 5 mins; type: ADME, organism-based; settings: in vivo; summary of the method: as §2
Blood [40] = assay: Biodistribution in blood of mouse EMT6 tumor bearing BALB/c mouse at 10 to 20 uCi after 120 mins; type: ADME, organism-based; settings: in vivo, 2 h; summary of the method: as §2
EMT6 [41] = assay: Biodistribution in tumor of mouse EMT6 tumor bearing BALB/c mouse at 10 to 20 uCi after 5 mins; type: ADME, organism-based; settings: emt6, 5 min; summary of the method: as §2
Heart [42] = assay: Biodistribution in heart of mouse EMT6 tumor bearing BALB/c mouse at 10 to 20 uCi after 60 mins; type: ADME, organism-based; settings: in vivo, 1 h; summary of the method: as §2
Liver [43] = assay: Biodistribution in liver of mouse EMT6 tumor bearing BALB/c mouse at 10 to 20 uCi after 5 mins; type: ADME, organism-based; settings: in vivo; summary of the method: as §2
Kidney [44] = assay: Biodistribution in kidney of mouse EMT6 tumor bearing BALB/c mouse at 10 to 20 uCi after 60 mins; type: ADME, organism-based; settings: in vivo, 1 h; summary of the method: as §2

COc1cc2c(cc1OC)CN(CCCCNC(=O)c1cc(I)cc(OC)c1OCC[18F])CC2
Ratio [1]: 8 | Drug uptake (Brain [2]): 0.71 % ID/g | Activity [3]: 50% | Drug uptake (Adipose tissue [4]): 0.47 % ID/g | Drug uptake (Muscle tissue [5]): 2.5 % ID/g | Drug uptake (Brain [6]): 0.14 % ID/g | Drug uptake (Brain [7]): 0.27 % ID/g | Drug uptake (Lung [8]): 0.74 % ID/g | Drug uptake (EMT6 [9]): 2.15 % ID/g | Drug uptake (Adipose tissue [10]): 4.13 % ID/g | Drug uptake (Liver [11]): 10.73 % ID/g | Drug uptake (Kidney [12]): 7.73 % ID/g | Drug uptake (Blood [13]): 1.23 % ID/g | Drug uptake (Adipose tissue [14]): 0.17 % ID/g | Activity [15]: 50% | Drug uptake (Liver [16]): 5.57 % ID/g | Drug uptake (Kidney [17]): 19.98 % ID/g | Drug uptake (Bone [18]): 2.01 % ID/g | Drug uptake (Heart [19]): 5.6 % ID/g | Drug uptake (Heart [20]): 1.54 % ID/g | Drug uptake (Lung [21]): 3.75 % ID/g | Drug uptake (Bone [22]): 0.93 % ID/g | Drug uptake (Lung [23]): 1.51 % ID/g | Drug uptake (EMT6 [24]): 1.15 % ID/g | Drug uptake (EMT6 [25]): 3.11 % ID/g | Drug uptake (Muscle tissue [26]): 0.15 % ID/g | Drug uptake (Bone [27]): 0.59 % ID/g | Drug uptake (Brain [28]): 0.08 % ID/g | Ratio [29]: 7 | Drug uptake (Muscle tissue [30]): 0.4 % ID/g | Drug uptake (Liver [31]): 2.61 % ID/g | Drug uptake (Adipose tissue [32]): 1.36 % ID/g | Drug uptake (Blood [33]): 0.65 % ID/g | Drug uptake (Lung [34]): 18.47 % ID/g | Drug uptake (Heart [35]): 0.39 % ID/g | Drug uptake (Bone [36]): 2.23 % ID/g | Drug uptake (Kidney [37]): 1.34 % ID/g | Drug uptake (Muscle tissue [38]): 0.73 % ID/g | Drug uptake (Blood [39]): 1.82 % ID/g | Drug uptake (Blood [40]): 0.28 % ID/g | Drug uptake (EMT6 [41]): 3.05 % ID/g | Drug uptake (Heart [42]): 0.69 % ID/g | Drug uptake (Liver [43]): 15.21 % ID/g | Drug uptake (Kidney [44]): 3.5 % ID/g
